Assay: Toxicity liver stage against HepG2, at 10uM
Type: cell-based
Parameters: test concentration 10 uM, cell line HepG2-A16-CD81EGFP
Details: human, HepG2-A16-CD81EGFP cells; read-out: INHIBITION
Summary of the method: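 Uninfected HepG2-A16-CD81EGFP cells, 3 × 10^3 per well, 1536-well, plated on prespotted compound at 10 μM final, parasite-free screening media added to match infected plates; puromycin 10 μM positive, DMSO 0.5% negative; run in parallel with 48 h PbLuc assay at 37 °C, 5% CO2; viability by CellTiter-Glo luminescence, normalized to controls.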

Row | SMILES | cytotoxicity at 10 µM [%]
1 | COCc1nc(N(C)C)ncc1C(=O)OC | 13.2
2 | O=c1[nH]c(NCCO)nc2c1C1(CCCCC1)Cc1ccccc1-2 | 7.11
3 | CCN1CCN(Cc2coc(-c3cccc(F)c3)n2)CC1 | -7.75
4 | CC(C)(C)CN1CCOC[C@H]1c1nc(-c2cccc(F)c2)c[nH]1 | -3.79
5 | Cn1nc(-c2ccc(Cl)cc2)c(Br)c1C(=O)O | -46.8
6 | CC(=O)Nc1ccc(OCc2noc(C(=O)N3CCCCCC3)n2)cc1 | -23
7 | Cc1nccn1CC1CCN(C(=O)Cc2ccccc2)CC1 | -17
8 | Cc1cccc(CN2CCc3[nH]nc(C(=O)N4CCOCC4)c3C2)n1 | 6.31
9 | CCS(=O)(=O)NCC1OCCc2cn(CC3CCOCC3)nc21 (stereo unspecified) | 2.77
10 | O=C(O)c1nnn(-c2cccc(C(F)(F)F)c2)c1-c1ccncc1 | 4.76
11 | Cc1ccc(NC(=O)Cn2cc(I)cn2)cc1C | 5.03
12 | CCN1CCN(S(=O)(=O)c2cc(C)c(C)cc2Br)CC1 | -9.74
13 | c1ccc(N2CCC(c3ccncc3)CC2)cc1 | 8.45
14 | CN1CCCC(c2cccc(-c3cccc(Cl)c3)n2)C1 (stereo unspecified) | -9.58
15 | CC(C)(C)n1nnnc1CN(CCc1ccccc1)Cc1ccccc1 | 4.91
16 | Cc1c[nH]nc1C1CCN(C(=O)C2CCCC2)C1 (stereo unspecified) | 0.631
17 | Nc1cc(N2CCOCC(Cc3ccc4[nH]ccc4c3)C2)ncn1 (stereo unspecified) | -5.69
18 | CCc1c(C)nc2cc(C3CCN(Cc4ccc(F)cc4)C3)nn2c1O (stereo unspecified) | -18.6
19 | O=C(Cc1ccc2c(c1)CCCC2)N[C@@H]1CC[C@@H](n2ccnc2)[C@@H]1O | -5.69
20 | Cc1cc(C)nc(N2CCC(c3cncc(-n4ccnc4)n3)CC2)n1 | -8.66
21 | CCCN1CCN(C(=O)c2cccnc2)CC1 | -48.5
22 | COc1ccc(CN(C(=O)C2CCCOC2)c2ccncc2)cc1 (stereo unspecified) | 6.35
23 | CC(C)c1cc(C(=O)N2CCc3ccccc3C2C(=O)O)n(C)n1 (stereo unspecified) | 7.28

Row | SMILES | cytotoxicity at 10 µM [%]
24 | CCN(C)S(=O)(=O)N(Cc1cscn1)c1ccccc1 | -3.81
25 | CC(=O)c1cccc(NC(=O)NCCc2nnc[nH]2)c1 | -39.1
26 | COc1cccc(CNCc2c(C)nc3sc(C)cn23)c1OC | 32.8
27 | O=C(NCCCC(=O)N1Cc2ccccc2C1)NCc1cccnc1 | 11.9
28 | CN1CCOC(CNCCOc2cccc(C#N)c2)C1 (stereo unspecified) | 7.56
29 | Cn1cccc1C(=O)NC1CCN(c2ccc(OC(F)(F)F)cc2)CC1 | 4.87
30 | Cc1c(NCc2ccccc2C#N)cccc1S(=O)(=O)NC1CC1 | 30.4
31 | O=C(CCn1ccc2ccccc21)N1CCN(Cc2cccnc2)CC1 | 0.951
32 | CN(Cc1cccc(C#N)c1)c1ncc(C(N)=O)cc1Cl | 1.33
33 | CCc1ccc(C2COCCN2C(=O)Nc2ccc(C#N)cc2)o1 (stereo unspecified) | -0.0554
34 | O=C(NC1CCCCC1)C1CCCN(C(=O)Nc2ccccn2)C1 (stereo unspecified) | 3.57
35 | Cc1cnn(CCNCc2ccc(OCc3noc(C)n3)cc2)c1 | 1.33
36 | CCOC(C)c1noc(CN2CCN(c3nnc(C)s3)CC2)n1 (stereo unspecified) | -11.1
37 | COCC(C)(C#N)NC(=O)COc1ccccc1 (stereo unspecified) | 7.51
38 | CN(CCCc1ccc(C(F)(F)F)cc1)Cc1nccn1C | 9.05
39 | CC(C)CC(Cc1cccc(Br)c1)C(=O)O (stereo unspecified) | 13.8
40 | Cc1cc(N(C)CCOc2ccccc2F)nc(N)n1 | 20.1
41 | COc1cccc(N2CCC(CNc3cc(C)nc4ncnn34)C2)c1 (stereo unspecified) | 59.7
42 | CCCN(CCc1ccccn1)C(=O)CCc1cnn(C)c1 | -2.84
43 | CC(=O)N1CCN(C2CCc3ccccc32)CC1 (stereo unspecified) | -44.7
44 | O=C(CN1CCC(Nc2ncccn2)CC1)Nc1ccccc1 | -17.5
45 | Cc1ccc(CN(C)C(=O)c2cnsn2)cc1 | -16.4
46 | Cc1ccccc1C(=O)NC1CCN(Cc2ncc(C(C)(C)C)o2)CC1 | -17.5

Row | SMILES | cytotoxicity at 10 µM [%]
47 | Cc1ccc(-n2ncc(C(=O)NC3CCCCC3)c2N)cc1 | -50.6
48 | Cc1cc(NC(=O)c2nc(N3CCCC3)ncc2Cl)nc(C(C)C)n1 | 69.3
49 | CSc1ccc(C(CN)N2CCc3sccc3C2)cc1 (stereo unspecified) | -5.93
50 | COc1cc(N2C[C@@H]3COC[C@@H](Cc4nc(C)no4)[C@@H]3C2)ncn1 | -105
51 | O=C(c1ccoc1)N1CCc2c(COCC3CC3)cncc2C1 | -76.9
52 | COCCC(=O)N1CC[C@H]2O[C@@H](C)C[C@H]2C1 | -72.4
53 | Cc1nc(NCC2CC2)nc2c1COCC21CCN(S(=O)(=O)C2CC2)C1 (stereo unspecified) | -84.8
54 | COCC1CN(C(=O)Cc2cccs2)Cc2c1cnn2C (stereo unspecified) | -65.6
55 | O=C(NC1CCC1)C1=NOC2(CCN(Cc3ccc(F)cc3)C2)C1 (stereo unspecified) | -67.7
56 | CCO[C@@H]1CO[C@@]2(CCCN(S(=O)(=O)c3ccccc3)C2)C1 | -77.2
57 | CSc1ncccc1C(=O)N1CCCC1c1ccc(C(=O)N(C)C)s1 (stereo unspecified) | 6.45
58 | Cn1nnnc1SCCNC1CCN(c2ccc3c(c2)OCO3)CC1 | 3.07
59 | CCc1cc(CN2CCCCC2c2ccc(F)cc2)on1 (stereo unspecified) | -2.45
60 | FC(F)(F)CCc1ccnc(N2CCN(CCc3ccncc3)CC2)n1 | -5.86
61 | Cc1cc(F)c(C(C(=O)O)N2CCN(Cc3ccccn3)CC2)cc1Cl (stereo unspecified) | 4.2
62 | CC(C)N(C)S(=O)(=O)c1ccc2c(c1)CCN(C(=O)c1cscn1)C2 | 8.48
63 | CC(C)c1nc(CN(C)C(=O)c2ccc(CN3CCCCC3)cc2)cs1 | -6.1
64 | CCCN1CCN(S(=O)(=O)c2ccccc2OC)[C@H]2CS(=O)(=O)C[C@H]21 | -3.56
65 | C=C(C)COc1cccc(C(=O)N2CCC(O)(c3ccccc3)CC2)c1 | -44.9
66 | c1ccc(-c2nc3c(c(NCCn4cccc4)n2)CCNCC3)nc1 | -51.9
67 | COc1ccc(C(=O)N2CCC3(CC2)c2ccccc2[C@@H](N)[C@@H]3O)cc1 | -3.34
68 | CN1CCC(N(C)CCC(=O)N2CCC(Cc3ccc(F)cc3)CC2)C1 (stereo unspecified) | -1.9
69 | Cc1nc2c(c(NCc3ccccc3)n1)CCN(C(=O)NC(C)C)CC2 | 28.7

Row | SMILES | cytotoxicity at 10 µM [%]
70 | Cc1ncsc1CCN(C)C(=O)CN1C(=O)OC[C@@H]1c1ccccc1 | -51.2
71 | CC(C)c1ocnc1C(=O)NC(c1nnc2n1CCNCC2)C(C)C (stereo unspecified) | -9.72
72 | CN(C)c1nc2c(c(N3CCc4ccccc4C3)n1)CCNC2 | 10.9
73 | COc1cccc(CCC2CCCN(Cc3ncc[nH]3)C2)c1 (stereo unspecified) | 1.13
74 | CN(CCSc1ccccc1)C(=O)c1cn2c(n1)CNCC2 | -47.4
75 | OCCOc1ccccc1CN1CCCC(O)(CO)C1 (stereo unspecified) | -38.7
76 | COc1ccc(-n2cnnc2CC2CCNCC2)cc1 | -5.53
77 | CCc1nn(C)c(Cl)c1CN1CCN(c2ccc(Cl)nn2)CC1 | 8.01
78 | CCc1csc(CNc2nc3c(s2)c(C)nn3C)n1 | -35.5
79 | O=C(NC1CC1)C1CN(c2nc3ccccc3s2)CCN1 (stereo unspecified) | -49.4
80 | COc1ncc(-c2cc(NC3CCCC3)nc3[nH]ccc23)c(OC)n1 | 16.3
81 | CCC(=O)Nc1cccc(OCC(=O)N(C)Cc2nccn2CC)c1 | 3.96
82 | C1Cc2nc(CCNc3nc(C4CC4)nc4c3CCNCC4)sc2C1 | -10.4
83 | Nc1nc2c(c(N3CCSCC3)n1)CCN(Cc1ccccn1)CC2 | -53
84 | COc1ccc(OCc2cc(C(=O)N3CCN[C@H](C)C3)n[nH]2)c(Cl)c1 | -11.7
85 | COc1ccc(N(c2ccccc2)c2ccc(C(=O)O)s2)cc1 | -1.5
86 | Cc1cc(Br)c(O)c(-c2nc(N3CCCCC3)sc2C)c1 | -7.13
87 | CC(=O)N1C[C@@H](c2ccsc2)[C@@H]2CN(Cc3cccc(Cl)c3)CC[C@@H]21 | 13.1
88 | CCOCCCn1c(NC(=O)c2cc(C)on2)nc2ccccc21 | -31.3
89 | Cc1nn(C)c(N(C)C)c1CNCCC(=O)NC1CCCC1 | -3.37
90 | COCCN1CCN(CCCS(=O)(=O)N(C)C)CC1C (stereo unspecified) | 3.54
91 | CC(=O)c1ccc(S(=O)(=O)NCc2cccnc2N(C)C)cc1 | 12.6
92 | COCCc1noc(CN2CCCC2Cn2nc(C)nc2C)n1 (stereo unspecified) | -1.39

Row | SMILES | cytotoxicity at 10 µM [%]
93 | CC(C)C(=O)NC1CCCN(C(=O)c2ccc(O)c(Cl)c2)C1 (stereo unspecified) | -6.04
94 | CCc1ccc(CN2CCCCC2c2n[nH]cc2-c2cc(C)no2)cc1 (stereo unspecified) | 35
95 | CC1(C)CC(N(Cc2cccnc2)Cc2cccnc2)CC(C)(C)N1 | 1.3
96 | CO[C@@H]1CO[C@@]2(CCCN(Cc3nc(C)cs3)C2)C1 | -138
97 | CN1CCN(C(=O)Cc2ccsc2)Cc2cccnc21 | -1.16
98 | Cn1nc(C2CCCN(Cc3ccccc3)C2)c2nccnc21 (stereo unspecified) | -9.05
99 | CC[C@@H]1N(CC2CC2)CCC[C@]12CCC(=O)N2 | 15.4
100 | N#Cc1ccc(N2CCCC3(CCN(c4cncnc4)C3=O)C2)nc1 (stereo unspecified) | -97.6
101 | Cc1occc1C(=O)N1C[C@@H]2OCCN(CCN3CCCC3)[C@@H]2C1 | -76.1
102 | c1cncc(OC[C@@H]2CCC[C@@]23CN(Cc2nccs2)CCO3)c1 | -63.3
103 | Cn1ncc2c1CN(C(=O)Cc1ccccn1)CC2COCC1CC1 (stereo unspecified) | -73.6
104 | O=C(N1CCCC1)N1CCOCC2(CCN(Cc3cccs3)C2)C1 (stereo unspecified) | -3.85
105 | CN(C)c1nccc(N2CCO[C@H]3CN(Cc4ccsc4)C[C@H]32)n1 | 8.93
106 | Cc1ccc(CN2Cc3nccn3CC(CN(C)C)C2)s1 (stereo unspecified) | -82.4
107 | Cc1occc1C(=O)N1CCC2(CCN(Cc3ccccn3)C2=O)C1 (stereo unspecified) | -152
108 | COc1cc(CNC(C)c2ccc(F)c(F)c2)cc2c1OCCO2 (stereo unspecified) | -1.58
109 | CCC1=NN2C(=N)C(=Cc3cccn3-c3ccc(Br)cc3)C(=O)N=C2S1 | -7.83
110 | Cc1nnc(CN2C[C@@H]3CC[C@H]2CN(C2Cc4ccccc4C2)C3)o1 | -1.06
111 | CN(C)C(=O)[C@H]1C[C@H]2CN(CCc3ccccc3)C[C@@H]1O2 | -94.2
